Assay [1] concerns Rattus norvegicus. The experiment in a line: In vivo inhibition of sterol synthesis in rats following 10 mg/kg p.o. The conditions noted are these: for inhibition in vivo at 10 mg/kg: Rattus norvegicus, po. Format: functional. Summed up:
(§1)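 Oral dosing of 6-week-old male Wistar rats with test compound suspended in 0.5% methylcellulose. [14C]acetate (50 μCi/kg) given iv 1 h after the dose; animals killed 1 h later. Livers saponified and extracted with petroleum ether. Sterols precipitated with 0.5% digitonin in 50% ethanol (4 h, room temperature), then counted. Result is % inhibition vs control, mean ± SD (n = 6-10), Dunnett's test.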

The target in assay [2] is T1, Squalene synthase (Homo sapiens, UniProt P37268).
T1 sequence (P37268 whole entry): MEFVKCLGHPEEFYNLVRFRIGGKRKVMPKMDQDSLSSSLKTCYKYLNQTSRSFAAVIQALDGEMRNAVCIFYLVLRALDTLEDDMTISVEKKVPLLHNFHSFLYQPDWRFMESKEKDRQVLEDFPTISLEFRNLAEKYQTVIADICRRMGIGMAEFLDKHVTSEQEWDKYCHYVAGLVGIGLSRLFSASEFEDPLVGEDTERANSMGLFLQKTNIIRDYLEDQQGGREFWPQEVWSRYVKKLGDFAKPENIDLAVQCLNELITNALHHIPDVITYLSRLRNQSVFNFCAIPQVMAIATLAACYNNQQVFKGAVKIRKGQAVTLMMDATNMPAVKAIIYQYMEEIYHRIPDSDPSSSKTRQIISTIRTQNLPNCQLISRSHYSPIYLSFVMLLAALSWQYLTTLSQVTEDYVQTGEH
The experiment in a line: Inhibition of squalene synthase from human hepatoma cells (HepG2). A digest of the protocol: (§2)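 Enzyme source: microsomes from HepG2 cells grown in DMEM/10% FBS, sonicated in phosphate/nicotinamide/MgCl2 buffer. Reaction contained 5 µM [1-3H]FPP, 1 mM NADPH, 5 mM MgCl2, 6 mM glutathione, 100 mM potassium phosphate pH 7.4, 2% DMSO final, 0.8 µg protein. Run 45 min at 37 °C. Chloroform-extracted [3H]squalene counted. IC50 from one run in duplicate.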

The target in assay [3] is T1, Squalene synthase. The experiment in a line: Inhibitory activity against squalene synthase derived from human hepatoma cells (HepG2). A digest of the protocol:
as §2

The species named for assay [4] is Rattus norvegicus. The experiment in a line: Concentration required for 50% inhibitory activity against cholesterol synthesis in rat liver. It is filed as functional. A digest of the protocol: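 In vivo hepatic sterol synthesis in 6-week-old male Wistar rats. Oral doses of 1, 3 and 10 mg/kg in 0.5% methylcellulose. [14C]acetate (50 μCi/kg) iv 1 h post-dose; killed 1 h later. Radioactivity of digitonin-precipitable liver sterols measured. ED50 is the oral dose giving 50% inhibition of sterol synthesis.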

Assay [5] deals with Rattus norvegicus. The experiment in a line: Compound at a dose of 1 mg/kg was administered orally to 6 week old male Wistar rats and was evaluated for the inhibition of sterol synthesis. It is filed as functional. The conditions noted are these: route oral. A digest of the protocol: as §1
The subject of assay [6] is Rattus norvegicus. The experiment in a line: Compound at a dose of 3 mg/kg was administered orally to 6 week old male Wistar rats and was evaluated for the inhibition of sterol synthesis. Format: functional. Conditions: route oral. A digest of the protocol: as §1
Assay [7] relates to Rattus norvegicus. The experiment in a line: Compound was evaluated in vivo for its inhibitory activity against cholesterol synthesis in rat liver. Format: functional. A digest of the protocol: as §1
Assay [8] relates to Rattus norvegicus. The experiment in a line: Compound at a dose of 3 mg/kg was dministered orally to 6 week old male Wistar rats and was evaluated for the inhibition of terol synthesis. Format: functional. Conditions: route oral. Summed up: as §1

The record followed here is ChEMBL document CHEMBL1135616, “Synthesis of novel 4,1-benzoxazepine derivatives as squalene synthase inhibitors and their inhibition of cholesterol synthesis” (J Med Chem, 2002).

Consider `COc1cccc([C@H]2O[C@H](CC(=O)N3CCC(CCCC(=O)O)CC3)C(=O)N(CC(C)(C)CO)c3ccc(Cl)cc32)c1OC`, for which the inhibition in vivo at 10 mg/kg with Rattus norvegicus [1] was 87%. Moreover, the IC50 against Squalene synthase [2] is 70 nM.
As to `COc1cccc([C@H]2O[C@H](CC(=O)N(C)CC(=O)O)C(=O)N(CC(C)(C)CO)c3ccc(Cl)cc32)c1OC`, the inhibition in vivo at 10 mg/kg in the assay on Rattus norvegicus [1] was -1%. Also, the IC50 against Squalene synthase [2] amounted to 18 nM.
Take `COc1cccc([C@H]2O[C@H](CC(=O)N3CCC(CC(=O)O)CC3)C(=O)N(CC(C)(C)COCOC(=O)C(C)(C)C)c3ccc(Cl)cc32)c1OC`: the inhibition in vivo at 10 mg/kg in the assay on Rattus norvegicus [1] came out at 43%. The compound also gave an IC50 at Squalene synthase [3] of 471 nM.
Turning to `COc1cccc([C@H]2O[C@H](CC(=O)NC(CC(C)C)C(=O)O)C(=O)N(CC(C)(C)CO)c3ccc(Cl)cc32)c1OC` (stereo partly specified), the inhibition in vivo at 10 mg/kg with Rattus norvegicus [1] stood at 14%. On Squalene synthase [2], the IC50 came out at 28 nM.
The corresponding values for `CCCC(=O)OCC(C)(C)CN1C(=O)[C@@H](CC(=O)N2CCC(CC(=O)O)CC2)O[C@H](c2cccc(OC)c2OC)c2cc(Cl)ccc21` are 30% and 93 nM.
On the same counts, the results for `COc1cccc([C@H]2O[C@H](CC(=O)NCCC(=O)O)C(=O)N(CC(C)(C)CO)c3ccc(Cl)cc32)c1OC` are 19% and 15 nM.
`COc1cccc([C@H]2O[C@H](CC(=O)N[C@H](C)C(=O)O)C(=O)N(CC(C)(C)CO)c3ccc(Cl)cc32)c1OC`: in the assay with Rattus norvegicus [1], the inhibition in vivo at 10 mg/kg turned out to be 31%. Further, the IC50 against Squalene synthase [2] was found to be 18 nM.
On the same counts, the results for `COc1cccc([C@H]2O[C@H](CC(=O)N[C@@H](C)C(=O)O)C(=O)N(CC(C)(C)CO)c3ccc(Cl)cc32)c1OC` are 14% and 21 nM.
Turning to `COc1cccc([C@H]2O[C@H](CC(=O)NCCCCC(=O)O)C(=O)N(CC(C)(C)CO)c3ccc(Cl)cc32)c1OC`, the inhibition in vivo at 10 mg/kg in the assay on Rattus norvegicus [1] was found to be 50%. Further, half-maximal inhibition against Squalene synthase [2] (IC50) was put at 38 nM.
Regarding `COc1cccc([C@H]2O[C@H](CC(=O)N3CCC(CC(=O)O)CC3)C(=O)N(CC(C)(C)COC(=O)C(C)C)c3ccc(Cl)cc32)c1OC`, in the assay on Rattus norvegicus [1], the inhibition in vivo at 10 mg/kg was found to be 34%. In addition, inhibition on Squalene synthase [3] was half-maximal at 89 nM (IC50).
Consider `COc1cccc([C@H]2O[C@H](CC(=O)N3CCC(CC(=O)O)CC3)C(=O)N(CC(C)(C)CO)c3ccc(Cl)cc32)c1OC`, for which, in the assay filed under Rattus norvegicus [4], the ED50 is 6.8 mg/kg. Also, the inhibition in vivo at 1 mg/kg in the assay on Rattus norvegicus [5] is 11%. In addition, the inhibition in vivo at 10 mg/kg in the assay on Rattus norvegicus [1] was 77%. This compound also came in with an Inhibition in the assay on Rattus norvegicus [1] (route oral, 10 mg/kg) of 64%. The inhibition in vivo at 3 mg/kg in the assay on Rattus norvegicus [6] was 20%. This compound also yielded an IC50 on Squalene synthase [2] of 45 nM.
In the case of `COc1cccc([C@H]2O[C@H](CC(=O)NCCCC(=O)O)C(=O)N(CC(C)(C)CO)c3ccc(Cl)cc32)c1OC`, in the assay on Rattus norvegicus [1], the inhibition in vivo at 10 mg/kg came to 59%. 32 nM corresponded to half-maximal inhibition on Squalene synthase [2] (IC50).
For the compound `CCC(=O)OCC(C)(C)CN1C(=O)[C@@H](CC(=O)N2CCC(CC(=O)O)CC2)O[C@H](c2cccc(OC)c2OC)c2cc(Cl)ccc21`, the inhibition in vivo at 10 mg/kg in the assay on Rattus norvegicus [1] worked out at 40%. Further, the IC50 at Squalene synthase [2] worked out at 87 nM.
With `COc1cccc([C@H]2O[C@H](CC(=O)[O-])C(=O)N(CC(C)(C)C)c3ccc(Cl)cc32)c1OC.[Na+]`, in the assay on Rattus norvegicus [7], the 50% effect level (ED50) was put at a dose of 3 mg/kg.
Turning to `COc1cccc([C@H]2O[C@H](CC(=O)N3CCC(C(=O)O)CC3)C(=O)N(CC(C)(C)CO)c3ccc(Cl)cc32)c1OC`, the inhibition in vivo at 10 mg/kg with Rattus norvegicus [1] is 26%.
For `COc1cccc([C@H]2O[C@H](CC(=O)N3CCC(CCC(=O)O)CC3)C(=O)N(CC(C)(C)CO)c3ccc(Cl)cc32)c1OC`, the inhibition in vivo at 10 mg/kg in the assay on Rattus norvegicus [1] is 76%. Also, the IC50 against Squalene synthase [2] was 61 nM.
For the compound `COc1cccc([C@H]2O[C@H](CC(=O)NCC(=O)O)C(=O)N(CC(C)(C)CO)c3ccc(Cl)cc32)c1OC`, the inhibition in vivo at 10 mg/kg in the assay with Rattus norvegicus [1] stood at 14%. The compound further yielded an IC50 against Squalene synthase [2] of 15 nM.
In the assay filed under Rattus norvegicus [4], `COc1cccc([C@H]2O[C@H](CC(=O)N3CCC(CC(=O)O)CC3)C(=O)N(CC(C)(C)COC(C)=O)c3ccc(Cl)cc32)c1OC` [LAPAQUISTAT ACETATE] registered an ED50 of 2.9 mg/kg. Further, the inhibition in vivo at 1 mg/kg with Rattus norvegicus [5] stood at 31%. For the same compound, in the assay on Rattus norvegicus [1], the inhibition in vivo at 10 mg/kg turned out to be 81%. Moreover, the inhibition in vivo at 3 mg/kg with Rattus norvegicus [8] amounted to 42%. For the same compound, it took 78 nM to reach half-maximal inhibition at Squalene synthase [2] (IC50).

The term inhibition in vivo denotes the relative decrease from the control value, in per cent. The IC50 is the concentration needed to halve the response being measured. Broadly, the ED50 is the midpoint of the dose-response relation. Low values mean greater potency, high ones weaker potency. The term Inhibition denotes how much of the control response was suppressed. Higher therefore signals a response far below the control.
